# Source: PubChem
# Rows were chosen to be rich in hits. Some 1.7% of all compounds tested hit in one or more screens of this group.
# IDE inh: inhibits human insulin-degrading enzyme in HEK cells | P14735 | AID 434962 | inhibition, % at 5.59 µM | 0.41% of 320,000 active | FAbetaB cleavage, fluorescence polarization;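 active = percent inhibition above the average of all tested compounds plus 3 SD, set per screening campaign, cut at about 16% in these data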;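 also: IDE supplied by intact live HEK cells; FP after avidin binding of uncleaved biotin substrate so inhibition keeps polarization high; 0% = DMSO wells and 100% = 60 µM reference IDE inhibitor Ii1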
# Rpn11 inh: blocks the human proteasome subunit Rpn11; human 26S proteasome, Ub4-pepOG fluorescence polarization; 20S core pre-blocked with epoxomicin; inhibition, % at 20 µM; 0.59% of 360,000 active; AID 588493;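 active = inhibition at 20 µM, scaled to each plate's controls, above about 33%, limit read from the data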
# Target sequence (O00487 whole entry, looked up): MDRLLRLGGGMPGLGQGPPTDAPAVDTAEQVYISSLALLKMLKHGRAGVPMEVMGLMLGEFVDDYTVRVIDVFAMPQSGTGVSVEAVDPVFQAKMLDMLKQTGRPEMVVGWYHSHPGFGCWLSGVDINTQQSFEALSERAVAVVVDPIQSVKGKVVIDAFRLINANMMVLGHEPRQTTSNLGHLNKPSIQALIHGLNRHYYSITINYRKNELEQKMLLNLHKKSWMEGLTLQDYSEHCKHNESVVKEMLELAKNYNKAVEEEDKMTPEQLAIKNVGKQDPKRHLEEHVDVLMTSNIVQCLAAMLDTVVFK
# IDE act: boosts human insulin-degrading enzyme activity in HEK cells | 0.073% of 340,000 active | activation, % at 5.96 µM | FAbeta-B cleavage, fluorescence polarization; 0% vehicle, 100% cell-free pure enzyme wells;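 active = activation above the mean of all tested compounds plus 3 SD, set per screening campaign, cut at about 17% in these data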
# CSN inh: blocks human CSN-mediated cullin deneddylation. Q92905. 0.38% of 360,000 active. Purified CSN, SCF-Nedd8-OG deneddylation, fluorescence polarization. inhibition, % at 12.5 µM. AID 651999;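 active = pattern-corrected inhibition above about 35%, with an unprinted fluorescence ratio check between 0.5 and 1.5, limit read from the data, passing the limit was not always enough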;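 also: 0% = enzyme with substrate and 100% = substrate without enzyme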
# Target sequence (Q92905 whole entry, looked up, one chain of several): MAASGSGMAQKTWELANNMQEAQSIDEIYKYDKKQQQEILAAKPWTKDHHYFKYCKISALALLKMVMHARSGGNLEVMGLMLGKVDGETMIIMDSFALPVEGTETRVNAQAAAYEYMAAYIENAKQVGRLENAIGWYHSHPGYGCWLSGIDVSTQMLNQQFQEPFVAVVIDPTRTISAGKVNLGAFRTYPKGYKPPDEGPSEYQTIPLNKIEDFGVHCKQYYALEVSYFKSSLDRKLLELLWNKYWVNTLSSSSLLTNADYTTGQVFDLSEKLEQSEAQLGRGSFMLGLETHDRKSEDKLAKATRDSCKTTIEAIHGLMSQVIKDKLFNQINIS
#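 Assay system: purified human Csn5 enzyme expressed in HEK293T cells; Input: 0.24 nM Csn5 enzyme, final concentration; Reagent: 10 nM SCFSkp2-Nedd8OG; Compound dosing: 12.5 µM single point; Times: reaction 90 min, room temperature; Technique: fluorescence polarization readout.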
# HNF4A DNA FP: change in binding of human HNF4 alpha to DNA; HNF4a-FITC DNA binding, fluorescence polarization, 1 h; 0.3% of 360,000 active; P41235; activity change, % at 10 µM; in the data active = activity change above about 30%, passing the limit was not always enough
# TPT1 inh: blocks Candida albicans tRNA 2'-phosphotransferase; AID 1962; 0.81% of 300,000 active; recombinant caTPT1, FP RNA substrate dephosphorylation; inhibition, % at 5 µM;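 active = inhibition above the mean of all tested compounds plus 3 SD, set per screening campaign, cut at about 24% in these data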;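 also: plate controls were DMSO alone for no effect and ferristatin control at 100 nM for full effect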
# caTPT1 confirm: confirmation of Candida albicans TPT1 inhibitors; inhibition, % at 5 µM; 74% of 2,400 active; recombinant caTPT1, fluorescence polarization, RNase T1 coupled; shares compounds with TPT1 inh;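 active = inhibition above the primary screen limit, the mean inhibition of all tested compounds plus 3 SD, cut at about 25% in these data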
# RNase T1 inh: RNase T1 inhibition in TPT1 counter-screen. shares compounds with TPT1 inh. RNase T1 cleavage, fluorescence polarization, 1536-well. inhibition, % at 5 µM. 83% of 2,400 active. AID 2153;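 active = inhibition above the solvent-only control well mean plus 3 SD, limit set per screening run, cut at about 23% in these data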;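 also: plate controls were DMSO wells with enzyme for no effect and wells without RNase T1 for full effect; inhibitors block cleavage so intact labeled substrate keeps polarization high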
# * hit, by the source's call; . = not tested or not shown.
SMILES,IDE inh,Rpn11 inh,IDE act,CSN inh,HNF4A DNA FP,TPT1 inh,caTPT1 confirm,RNase T1 inh
Cc1ccc(-c2ccc(C3C(C#N)=C(N)Oc4n[nH]c(C)c43)o2)cc1 (stereo not given),2,10,-3,1,5,35*,13,21
COc1cccc(CNC(=O)c2ccccc2NC(=O)C2=C(C)OCCS2)c1,1,3,5,-4,-2,2,.,.
CCOC(=O)N1CCN(C(=O)CCC(=O)c2ccc(OCC)cc2)CC1,4,-3,-1,3,0,-1,.,.
COc1cc(/C=C/c2sc3ccccc3[n+]2CCCS(=O)(=O)[O-])ccc1O,10,.,-13,127,87*,86*,97*,101*
C/C(=N\Nc1ccc([N+](=O)[O-])cc1)c1ccc(O)cc1,9,.,.,14,51*,94*,91*,100*
Cc1ccc(S(=O)(=O)N/N=C/c2ccc(O)cc2O)cc1[N+](=O)[O-],9,-7,4,-1,-1,-4,.,.
Cc1ccc(-c2nc(N3CCN(C)CC3)c3ccccc3n2)cc1,3,4,1,3,-1,-1,.,.
CC(=O)NN1C(=O)/C(=C\c2ccccc2)SC1=S,7,0,5,4,-3,2,.,.
COC(=O)CSc1nc(N)c2c3c(sc2n1)C(c1ccccc1)SC(c1ccccc1)C3 (stereo not given),6,.,-31,25,25,72*,22,31*
Cc1sccc1C1C(C#N)=C(N)SC(N)=C1C#N,18*,.,.,.,.,100*,70*,84*
COc1ccc(Cn2c(O)cc(=O)[nH]c2=O)cc1,-1,16,2,15,0,26*,21,28*
CN(C)CCCN(C(=O)COc1ccccc1)c1nc2ccc(F)cc2s1,-4,-2,3,3,-3,0,.,.
CC1(C)CC(=O)C(C2C3=C(CC(C)(C)CC3=O)Oc3c(Br)cc(Br)cc32)=C(O)C1 (stereo not given),1,-1,0,0,-1,1,.,.
COc1ccc(NC(=O)c2sc3nc(N4CCOCC4)c4c(c3c2N)CC(C(C)C)OC4)c(OC)c1 (stereo not given),0,1,6,-4,-1,-4,.,.
COc1cccc(C2Oc3ccccc3C3CC(c4cccs4)=NN32)c1 (stereo not given),6,32,.,7,5,61*,33*,46*
CC1(C)CC(=O)C(C=Nc2cc(C(=O)c3ccccc3)ccc2N)=C(O)C1,0,.,-4,29,31,27*,7,12
C[C@H](NC(=O)c1nc[nH]c1C(=O)N(C)CCO)c1ccccc1,.,-9,.,-5,0,.,.,.
O=C(COC(=O)c1ccccc1Cl)Nc1cccc(S(=O)(=O)N2CCCCC2)c1,.,-1,.,-5,-2,.,.,.
COc1ccc(N2C(=O)CSC2c2ccc3c(c2)OCO3)c(OC)c1 (stereo not given),3,1,3,4,-3,40*,5,8
COc1ccc(CN2C(=O)c3ccccc3C(/C=N/OCc3ccc(Cl)cc3)C2=O)cc1 (stereo not given),4,9,0,-3,2,43*,65*,75*
N#CC1=CN(Cc2ccccc2)C=C(/C=N/Nc2ccccc2)C1,0,34,3,15,11,25*,14,25*
O=C(Nc1ccc(COc2ccccc2)cc1)Nc1cccc(C(=O)O)c1,0,3,2,0,2,0,.,.
Cc1cc(C)nc(N/N=C/c2cc(Br)ccc2O)n1,-2,-4,-1,3,0,-3,.,.
O=C(CCN1CCC(c2cccs2)=N1)c1cccs1,3,11,.,3,4,28*,5,10
COc1ccc(C2C(C#N)=C(N)N(c3sc4c(c3C#N)CCCC4)C3=C2C(=O)CC(C)(C)C3)cc1 (stereo not given),9,14,-2,30,10,28*,8,6
SMILES,IDE inh,Rpn11 inh,IDE act,CSN inh,HNF4A DNA FP,TPT1 inh,caTPT1 confirm,RNase T1 inh
O=c1cc(C(F)(F)F)nc(-n2[nH]c3c(c2=O)CCCC3)[nH]1,12,1,-2,3,4,33*,16,28*
COc1ccc(CC(=O)Nc2ccc(-c3cn4cccc(C)c4n3)cc2)cc1OC,6,-2,6,-4,3,1,.,.
COc1cc(C2Nc3cccc4cccc(c34)N2)ccc1OC(C)=O,2,-24,2,3,1,1,.,.
CC(C)Cn1[nH]c2c3c(ccc2c1=O)C(=O)c1ccccc1C3=O,3,-20,-1,-8,-6,-5,.,.
COc1cc(NC(=O)C2=C(N3CCOCC3)/C(=C\c3ccc(N(C)C)cc3)CCC2)cc(OC)c1OC,8,29,-14,-2,6,32*,21,26*
Cc1ccc(-n2nnnc2SCC(=O)N2CC(=O)Nc3ccccc32)cc1,-1,6,2,-1,9,28*,36*,46*
O=[N+]([O-])c1cccc(/C=C/c2nc(C=Nc3ccc4ccccc4c3)c(O)o2)c1,1,2,1,5,4,33*,20,28*
CNc1snc(C)c1C(=O)OC(C)C(=O)Nc1cccc(OC)c1 (stereo not given),3,-3,1,5,2,.,.,.
CC[n+]1c(/C=C/N(C)c2ccccc2)oc2ccccc21,4,.,1,27,26,36*,49*,61*
O=c1c2ccccc2c(/C=N/NS(=O)(=O)c2ccccc2)c(O)n1-c1ccccn1,-1,.,-7,80*,120,106*,62*,78*
CC(=O)C1=C(O)CC(C)(C)CC1=NCc1nc2ccccc2[nH]1,2,2,-3,4,4,-1,.,.
CCCC1=[N+](CC(=O)c2ccc(C)cc2)CCn2cccc21,-2,12,5,-6,2,62*,10,11
COC(=O)[C@]1(Cc2ccccc2)N[C@H](c2ccc(-c3ccc4c(c3)OCO4)cc2)[C@@H]2C(=O)N(C)C(=O)[C@@H]21,-1,-5,0,6,2,-2,.,.
Cc1cc(C)n(Cc2ccc(C(=O)N/N=C/c3ccc(-c4ccc([N+](=O)[O-])cc4)o3)o2)n1,-7,.,2,105,49,76*,65*,25*
